Results from EPA's CvTdb concentration-time database.
Values joined by “and” are separate entries in the source; they are usually repeats but may differ in a detail not shown here. Identical values can stand only once.

Legend:
Rat [1] = assay: concentration in brain after dosing; settings: 7 min; dosed: 2-Methyltetrahydrofuran; 40 mg/kg; iv; Male; Harlan Sprague Dawley
Rat [2] = assay: concentration in plasma after dosing; settings: 2 min; dosed: 2-Methyltetrahydrofuran; 40 mg/kg; iv; Female; Harlan Sprague Dawley
Rat [3] = assay: concentration in brain after dosing; settings: 2 h; dosed: 2-Methyltetrahydrofuran; 40 mg/kg; iv; Female; Harlan Sprague Dawley
Rat [4] = assay: concentration in plasma after dosing; settings: 1.5 h; dosed: 2-Methyltetrahydrofuran; 40 mg/kg; iv; Male; Harlan Sprague Dawley
Rat [5] = assay: concentration in plasma after dosing; settings: 1.5 h; dosed: 2-Methyltetrahydrofuran; 40 mg/kg; iv; Male; Harlan Sprague Dawley; remark: listed apart in the source
Rat [6] = assay: concentration in plasma after dosing; settings: 6 h; dosed: 2-Methyltetrahydrofuran; 40 mg/kg; iv; Male; Harlan Sprague Dawley
Rat [7] = assay: concentration in brain after dosing; settings: 0.75 h; dosed: 2-Methyltetrahydrofuran; 40 mg/kg; iv; Male; Harlan Sprague Dawley
Rat [8] = assay: concentration in kidney after dosing; settings: 12 h; dosed: Fluorotelomer alcohol 8+2; 80 mg/kg; oral; Female; Harlan Sprague Dawley
Rat [9] = assay: concentration in kidney after dosing; settings: 1 h; dosed: Fluorotelomer alcohol 8+2; 80 mg/kg; oral; Female; Harlan Sprague Dawley
Rat [10] = assay: concentration in kidney after dosing; settings: 0.5 h; dosed: Fluorotelomer alcohol 8+2; 80 mg/kg; oral; Female; Harlan Sprague Dawley
Rat [11] = assay: concentration in brain after dosing; settings: 0.5 h; dosed: Fluorotelomer alcohol 8+2; 80 mg/kg; oral; Female; Harlan Sprague Dawley
Rat [12] = assay: concentration in brain after dosing; settings: 0.5 h; dosed: Fluorotelomer alcohol 8+2; 80 mg/kg; oral; Female; Harlan Sprague Dawley; remark: listed apart in the source
Rat [13] = assay: concentration in kidney after dosing; settings: 6 h; dosed: Fluorotelomer alcohol 8+2; 80 mg/kg; oral; Female; Harlan Sprague Dawley
Rat [14] = assay: concentration in plasma after dosing; settings: dosed: 678-39-7, 40 mg/kg, iv, Female, Harlan Sprague-Dawley
Rat [15] = assay: concentration in plasma after dosing; settings: dosed: 678-39-7, 40 mg/kg, iv, Female, Harlan Sprague-Dawley; remark: listed apart in the source
Rat [16] = assay: concentration in liver after dosing; settings: 6 h; dosed: Fluorotelomer alcohol 8+2; 24 mg/kg; oral; Male; Harlan Sprague Dawley
Rat [17] = assay: concentration in plasma after dosing; settings: 3 h; dosed: Perfluorohexanoic Acid; 80 mg/kg; oral; Male; Harlan Sprague Dawley
Rat [18] = assay: concentration in liver after dosing; settings: 0.5 h; dosed: Perfluorohexanoic Acid; 80 mg/kg; oral; Male; Harlan Sprague Dawley
Rat [19] = assay: concentration in plasma after dosing; settings: 1.5 h; dosed: Perfluorohexanoic Acid; 40 mg/kg; iv; Male; F344
Rat [20] = assay: concentration in plasma after dosing; settings: 0.75 h; dosed: Perfluorohexanoic Acid; 40 mg/kg; iv; Male; F344
human = assay: concentration in expired air after dosing; settings: dosed: trichloroethylene, 100 ppm, inhalation, duration: 4 hr, person
In short: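 Points were largely digitised from plot screenshots with WebPlotDigitizer or otherwise copied from tables, and they remain in the units each source reported. They come from published in vivo toxicokinetic studies and two structured collections. Sampling and analytical methods follow each source and were often not reported.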

Rat [21] = assay: concentration in brain after dosing; settings: 1848 h; dosed: Perfluorooctane Sulfonate; 20 mg/kg; oral; Male; Harlan Sprague Dawley
Rat [22] = assay: concentration in plasma after dosing; settings: 6 h; dosed: Perfluorooctane Sulfonate; 2 mg/kg; oral; Female; Harlan Sprague Dawley
Rat [23] = assay: concentration in plasma after dosing; settings: dosed: Perfluorooctane Sulfonate, 2 mg/kg, iv, Male, F344
Rat [24] = assay: concentration in brain after dosing; settings: 3360 h; dosed: Perfluorooctane Sulfonate; 20 mg/kg; oral; Male; Harlan Sprague Dawley
Rat [25] = assay: concentration in liver after dosing; settings: 24 h; dosed: Perfluorooctane Sulfonate; 2 mg/kg; oral; Female; Harlan Sprague Dawley
Rat [26] = assay: concentration in kidney after dosing; settings: 3360 h; dosed: Perfluorooctane Sulfonate; 2 mg/kg; oral; Female; Harlan Sprague Dawley
Rat [27] = assay: concentration in brain after dosing; settings: 24 h; dosed: Perfluorooctane Sulfonate; 2 mg/kg; oral; Female; Harlan Sprague Dawley
Rat [28] = assay: concentration in plasma after dosing; settings: 24 h; dosed: Perfluorooctane Sulfonate; 2 mg/kg; oral; Female; Harlan Sprague Dawley
Rat [29] = assay: concentration in liver after dosing; settings: 6 h; dosed: Perfluorooctane Sulfonate; 2 mg/kg; oral; Female; Harlan Sprague Dawley
Rat [30] = assay: concentration in kidney after dosing; settings: 6 h; dosed: Perfluorooctane Sulfonate; 2 mg/kg; oral; Female; Harlan Sprague Dawley
Rat [31] = assay: concentration in liver after dosing; settings: 3360 h; dosed: Perfluorooctane Sulfonate; 20 mg/kg; oral; Male; Harlan Sprague Dawley
Rat [32] = assay: concentration in plasma after dosing; settings: dosed: Perfluorooctane Sulfonate, 2 mg/kg, iv, Male, F344; remark: listed apart in the source
Rat [33] = assay: concentration in kidney after dosing; settings: 6 h; dosed: Perfluorooctane Sulfonate; 20 mg/kg; oral; Male; Harlan Sprague Dawley
Rat [34] = assay: concentration in kidney after dosing; settings: 1848 h; dosed: Perfluorooctane Sulfonate; 2 mg/kg; oral; Female; Harlan Sprague Dawley
Rat [35] = assay: concentration in plasma after dosing; settings: 2 h; dosed: Gemfibrozil; 100 mg/kg; oral; Male; Sprague-Dawley
Rat [36] = assay: concentration in plasma after dosing; settings: 1 h; dosed: Gemfibrozil; 50 mg/kg; oral; Male; Sprague-Dawley

CC1CCCO1 (centres undefined) [2-Methyltetrahydrofuran]
Settings | concentration in brain [ng/mL] | concentration in plasma [ng/mL]
Rat [1] | 31000 | –
Rat [2] | – | 55300
Rat [3] | 3530 | –
Rat [4] | – | 12000
Rat [5] | – | 11000
Rat [6] | – | 29.7
Rat [7] | 14400 | –

O=C(O)CCC(F)(F)C(F)(F)C(F)(F)C(F)(F)C(F)(F)C(F)(F)C(F)(F)F [Fluorotelomer acid 7+3]
Settings | concentration in brain [ng/g] | concentration in kidney [ng/g] | concentration in liver [ng/g]
Rat [8] | – | 3110 | –
Rat [9] | – | 584 | –
Rat [10] | – | 357 | –
Rat [11] | 152 | – | –
Rat [12] | 114 | – | –
Rat [13] | – | 3640 | –
Rat [16] | – | – | 1500

concentration in plasma [ng/mL]
Settings | 0.75 h | 1 h | 12 h | 24 h
Rat [14] | – | 1350 | – | 347
Rat [15] | 929 | – | 368 | –

O=C(O)C(F)(F)C(F)(F)C(F)(F)C(F)(F)C(F)(F)F [Perfluorohexanoic Acid]
Settings | concentration in liver [ng/g] | concentration in plasma [ng/mL]
Rat [17] | – | 76100
Rat [18] | 67900 | –
Rat [19] | – | 8050
Rat [20] | – | 18600

ClC=C(Cl)Cl [trichloroethylene]
human
Settings | concentration in expired air
0.1172 h | 7.17 ppm
0.1972 h | 5.83 ppm
0.3304 h | 5.7 ppm
0.4637 h | 4.83 ppm
0.9967 h | 2.59 ppm
2.009 h | 1.89 ppm
4.021 h | 1.39 ppm
5.993 h | 1.35 ppm
8.019 h | 1.01 ppm
10.04 h | 1.08 ppm
12.02 h | 0.874 ppm
38 s | 21.7 ppm
230 s | 14.3 ppm and 10.8 ppm

O=S(=O)([O-])C(F)(F)C(F)(F)C(F)(F)C(F)(F)C(F)(F)C(F)(F)C(F)(F)C(F)(F)F [Perfluorooctane Sulfonate]
Settings | concentration in brain [ng/g] | concentration in kidney [ng/g] | concentration in liver [ng/g] | concentration in plasma [ng/mL]
Rat [21] | 660 | – | – | –
Rat [22] | – | – | – | 4920
Rat [24] | 890 | – | – | –
Rat [25] | – | – | 30300 | –
Rat [26] | – | 651 | – | –
Rat [27] | 920 | – | – | –
Rat [28] | – | – | – | 5040
Rat [29] | – | – | 25400 | –
Rat [30] | – | 12700 | – | –
Rat [31] | – | – | 8480 | –
Rat [33] | – | 63800 | – | –
Rat [34] | – | 2040 | – | –

concentration in plasma [ng/mL]
Settings | 6 h | 12 h | 528 h | 864 h | 3216 h
Rat [23] | 4060 | – | 1840 | – | 96.4
Rat [32] | – | 4880 | – | 2120 | –

Cc1ccc(C)c(OCCCC(C)(C)C(=O)O)c1 [Gemfibrozil]
Settings | concentration in plasma [ng/mL]
Rat [35] | 5120
Rat [36] | 7680
